According to ChEMBL document CHEMBL5058577, “EUbOPEN Chemogenomics Library 2 (Multiplex)” (2022):

Test system: Fibroblast
Assay: Multiplex assay against human fibroblast
Assay type: toxicity, cell-based
Procedure, shortened: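 Tubulin, mitochondrial-mass and membrane-permeability phenotypes are per cents of healthy-nucleus cells. Cells were gated by CellPathfinder machine learning into Hoechst high-intensity objects or normal cells, normal cells into healthy, pyknosed or fragmented nuclei, and pyknosed cells into mitotic or apoptotic. Before that, live cells stained at seeding with Hoechst33342, BioTracker Green Microtubule Cytoskeleton Dye, MitoTracker Red and Annexin V Alexa Fluor 680 were imaged on a CQ1 microscope at 37°C and 5% CO2 after compound addition.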

[1] = 12 h, 1 µM, compound concentration 1 uM, replicate 1
[2] = 12 h, 1 µM, compound concentration 1 uM, replicate 2
[3] = 12 h, 10 µM, compound concentration 10 uM, replicate 1
[4] = 12 h, 10 µM, compound concentration 10 uM, replicate 2
[5] = 24 h, 1 µM, compound concentration 1 uM, replicate 1
[6] = 24 h, 1 µM, compound concentration 1 uM, replicate 2
[7] = 24 h, 10 µM, compound concentration 10 uM, replicate 1
[8] = 24 h, 10 µM, compound concentration 10 uM, replicate 2
[9] = 48 h, 1 µM, compound concentration 1 uM, replicate 1
[10] = 48 h, 1 µM, compound concentration 1 uM, replicate 2
[11] = 48 h, 10 µM, compound concentration 10 uM, replicate 1
[12] = 48 h, 10 µM, compound concentration 10 uM, replicate 2

C[C@H](NC(=O)c1c(C(F)F)nn(C)c1Oc1cccc(C(F)(F)F)c1)c1ccc(C(=O)O)cc1 [PALUPIPRANT]
Population Apoptotic (%) [1]: 26%
Population Fragmented Nuclei (%) [1]: 29%
Population Healthy Nuclei (%) [1]: 57%
Population Hoechst High Intensity Objects (%) [1]: 5%
Population Membrane Permeable-Phenotype (%) [1]: 0%
Population Mitochondria Different-Phenotype (%) [1]: 4%
Population Mitotic Cells (%) [1]: 73%
Population Normal (%) [1]: 94%
Population Pyknosed Nuclei (%) [1]: 12%
Population Tubulin-Different-Phenotype (%) [1]: 23%
Total Cell Count [1]: 187
Population Apoptotic (%) [2]: 24%
Population Fragmented Nuclei (%) [2]: 23%
Population Healthy Nuclei (%) [2]: 52%
Population Hoechst High Intensity Objects (%) [2]: 6%
Population Membrane Permeable-Phenotype (%) [2]: 11%
Population Mitochondria Different-Phenotype (%) [2]: 6%
Population Mitotic Cells (%) [2]: 75%
Population Normal (%) [2]: 93%
Population Pyknosed Nuclei (%) [2]: 23%
Population Tubulin-Different-Phenotype (%) [2]: 55%
Total Cell Count [2]: 148
Population Apoptotic (%) [3]: 45%
Population Fragmented Nuclei (%) [3]: 13%
Population Healthy Nuclei (%) [3]: 70%
Population Hoechst High Intensity Objects (%) [3]: 2%
Population Membrane Permeable-Phenotype (%) [3]: 2%
Population Mitochondria Different-Phenotype (%) [3]: 6%
Population Mitotic Cells (%) [3]: 55%
Population Normal (%) [3]: 97%
Population Pyknosed Nuclei (%) [3]: 16%
Population Tubulin-Different-Phenotype (%) [3]: 45%
Total Cell Count [3]: 126
Population Apoptotic (%) [4]: 35%
Population Fragmented Nuclei (%) [4]: 42%
Population Healthy Nuclei (%) [4]: 35%
Population Hoechst High Intensity Objects (%) [4]: 14%
Population Membrane Permeable-Phenotype (%) [4]: 13%
Population Mitochondria Different-Phenotype (%) [4]: 13%
Population Mitotic Cells (%) [4]: 64%
Population Normal (%) [4]: 85%
Population Pyknosed Nuclei (%) [4]: 22%
Population Tubulin-Different-Phenotype (%) [4]: 60%
Total Cell Count [4]: 149
Population Apoptotic (%) [5]: 40%
Population Fragmented Nuclei (%) [5]: 32%
Population Healthy Nuclei (%) [5]: 58%
Population Hoechst High Intensity Objects (%) [5]: 5%
Population Membrane Permeable-Phenotype (%) [5]: 1%
Population Mitochondria Different-Phenotype (%) [5]: 4%
Population Mitotic Cells (%) [5]: 60%
Population Normal (%) [5]: 94%
Population Pyknosed Nuclei (%) [5]: 8%
Population Tubulin-Different-Phenotype (%) [5]: 15%
Total Cell Count [5]: 178
Population Apoptotic (%) [6]: 42%
Population Fragmented Nuclei (%) [6]: 26%
Population Healthy Nuclei (%) [6]: 53%
Population Hoechst High Intensity Objects (%) [6]: 7%
Population Membrane Permeable-Phenotype (%) [6]: 8%
Population Mitochondria Different-Phenotype (%) [6]: 5%
Population Mitotic Cells (%) [6]: 57%
Population Normal (%) [6]: 92%
Population Pyknosed Nuclei (%) [6]: 20%
Population Tubulin-Different-Phenotype (%) [6]: 51%
Total Cell Count [6]: 141
Population Apoptotic (%) [7]: 60%
Population Fragmented Nuclei (%) [7]: 18%
Population Healthy Nuclei (%) [7]: 62%
Population Hoechst High Intensity Objects (%) [7]: 5%
Population Membrane Permeable-Phenotype (%) [7]: 2%
Population Mitochondria Different-Phenotype (%) [7]: 7%
Population Mitotic Cells (%) [7]: 39%
Population Normal (%) [7]: 94%
Population Pyknosed Nuclei (%) [7]: 18%
Population Tubulin-Different-Phenotype (%) [7]: 35%
Total Cell Count [7]: 131
Population Apoptotic (%) [8]: 38%
Population Fragmented Nuclei (%) [8]: 40%
Population Healthy Nuclei (%) [8]: 42%
Population Hoechst High Intensity Objects (%) [8]: 10%
Population Membrane Permeable-Phenotype (%) [8]: 13%
Population Mitochondria Different-Phenotype (%) [8]: 3%
Population Mitotic Cells (%) [8]: 61%
Population Normal (%) [8]: 89%
Population Pyknosed Nuclei (%) [8]: 17%
Population Tubulin-Different-Phenotype (%) [8]: 51%
Total Cell Count [8]: 138
Population Apoptotic (%) [9]: 53%
Population Fragmented Nuclei (%) [9]: 34%
Population Healthy Nuclei (%) [9]: 57%
Population Hoechst High Intensity Objects (%) [9]: 11%
Population Membrane Permeable-Phenotype (%) [9]: 0%
Population Mitochondria Different-Phenotype (%) [9]: 4%
Population Mitotic Cells (%) [9]: 46%
Population Normal (%) [9]: 88%
Population Pyknosed Nuclei (%) [9]: 7%
Population Tubulin-Different-Phenotype (%) [9]: 29%
Total Cell Count [9]: 184
Population Fragmented Nuclei (%) [10]: 30%
Population Healthy Nuclei (%) [10]: 50%
Population Hoechst High Intensity Objects (%) [10]: 3%
Population Membrane Permeable-Phenotype (%) [10]: 4%
Population Normal (%) [10]: 96%
Population Pyknosed Nuclei (%) [10]: 19%
Population Tubulin-Different-Phenotype (%) [10]: 53%
Total Cell Count [10]: 147
Population Apoptotic (%) [11]: 73%
Population Fragmented Nuclei (%) [11]: 20%
Population Healthy Nuclei (%) [11]: 60%
Population Hoechst High Intensity Objects (%) [11]: 4%
Population Membrane Permeable-Phenotype (%) [11]: 1%
Population Mitochondria Different-Phenotype (%) [11]: 8%
Population Mitotic Cells (%) [11]: 26%
Population Normal (%) [11]: 95%
Population Pyknosed Nuclei (%) [11]: 18%
Population Tubulin-Different-Phenotype (%) [11]: 46%
Total Cell Count [11]: 130
Population Apoptotic (%) [12]: 60%
Population Fragmented Nuclei (%) [12]: 45%
Population Healthy Nuclei (%) [12]: 45%
Population Hoechst High Intensity Objects (%) [12]: 13%
Population Membrane Permeable-Phenotype (%) [12]: 10%
Population Mitochondria Different-Phenotype (%) [12]: 6%
Population Mitotic Cells (%) [12]: 40%
Population Normal (%) [12]: 86%
Population Pyknosed Nuclei (%) [12]: 9%
Population Tubulin-Different-Phenotype (%) [12]: 50%
Total Cell Count [12]: 122
